Data: paper PMC3749563 (British Journal of Cancer, 2013)

Tests used:
[1] = tested on: α1-acid glycoprotein and albumin; settings: ref Wu et al, 2012; cited from earlier work
[2] = single agent, 3 consecutive days per week schedule; ref Tolcher et al, 2012; cited from earlier work
γ-secretase = settings: ref Luistro et al, 2009; cited from earlier work
[3] = tested on: circulating VEGF-A, VEGF-C, SDF-1; experiment: Circulating biomarker evaluation; format: in vivo, human; settings: after dosing with cediranib (with RO4929097), cycle 1
Summary of the method: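 Patients with advanced solid tumours. Blood was drawn before dosing on cycle 1 day 1, cycle 1 day 22 and cycle 2 day 1. Plasma VEGF-A, VEGF-B, VEGF-C, bFGF, SDF-1-alpha, IL-6 and IL-8 were measured by commercial ELISA kits following the manufacturer's protocol. Samples were run in duplicate, with a triplicate if values differed by more than 15%. Results were discarded unless at least two agreed within 15%.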

[4] = Dose-limiting toxicities and recommended phase II dose; format: in vivo, human; settings: cediranib daily, in combination with RO4929097; highest dose level completed
[5] = tested on: VEGF receptors (VEGFR-1, VEGFR-2 and VEGFR-3), and c-Kit; settings: ref Wedge et al, 2005; cited from earlier work

Compound	Plasma protein binding [1]	Daily dose at which reversible CYP3A4 autoinduction was detected [2]	γ-Secretase inhibition (γ-secretase)	Change of circulating SDF-1 [3]	Change of circulating VEGF-A [3]	Change of circulating VEGF-C [3]	Recommended phase II dose (RP2D) [4] [mg]	Inhibition of VEGF signalling [5]
CC(C)(C(=O)NCC(F)(F)C(F)(F)F)C(=O)N[C@@H]1C(=O)Nc2ccccc2-c2ccccc21 [RO4929097]	highly bound	above 24 mg	potent and selective					
COc1cc2c(Oc3ccc4[nH]c(C)cc4c3F)ncnc2cc1OCCCN1CCCC1 [cediranib]				Increases	Increases	Increases	30	highly potent inhibitor
